Here are results for 20 molecules from ChEMBL document CHEMBL1125049, “Aporphines as antagonists of dopamine D-1 receptors” (J Med Chem, 1990).

For assay [1], the species on record is Rattus norvegicus. Nature of the assay: Ability to stimulate adenylate cyclase in rat retinal tissue over basal levels. Type of assay: functional. The method, boiled down: (§1)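 Agonist mode: adenylate cyclase stimulation measured in rat retinal tissue in vitro, with (R)-apomorphine as positive control for D-1 agonist activity; assay run by a previously published adenylate cyclase procedure.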

The species entered for assay [2] is Rattus norvegicus. Format: functional.
For assay [3], the species on record is Rattus norvegicus. Format: functional. The source holds these as a separate data set.
The target of another assay is D(1A) dopamine receptor (Rattus norvegicus, UniProt P18901).
D(1A) dopamine receptor, sequence (P18901 whole entry): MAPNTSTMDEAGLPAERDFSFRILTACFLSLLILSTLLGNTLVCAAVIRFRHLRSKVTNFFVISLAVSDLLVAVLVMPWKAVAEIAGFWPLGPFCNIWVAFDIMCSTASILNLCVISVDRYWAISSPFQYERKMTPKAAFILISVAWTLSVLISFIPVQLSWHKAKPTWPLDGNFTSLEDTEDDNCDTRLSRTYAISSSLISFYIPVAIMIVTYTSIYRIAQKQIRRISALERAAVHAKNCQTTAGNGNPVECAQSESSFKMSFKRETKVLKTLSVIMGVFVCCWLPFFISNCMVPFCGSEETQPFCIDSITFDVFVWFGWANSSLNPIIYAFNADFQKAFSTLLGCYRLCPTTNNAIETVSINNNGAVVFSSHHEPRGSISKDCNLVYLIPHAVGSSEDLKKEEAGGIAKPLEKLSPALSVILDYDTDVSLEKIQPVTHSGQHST
In another assay the target is D(2) dopamine receptor (Rattus norvegicus, UniProt P61169). The assay can be described thus: In vitro binding affinity towards rat Dopamine receptor D2 by [3H]spiperone displacement.
D(2) dopamine receptor, sequence (P61169 whole entry): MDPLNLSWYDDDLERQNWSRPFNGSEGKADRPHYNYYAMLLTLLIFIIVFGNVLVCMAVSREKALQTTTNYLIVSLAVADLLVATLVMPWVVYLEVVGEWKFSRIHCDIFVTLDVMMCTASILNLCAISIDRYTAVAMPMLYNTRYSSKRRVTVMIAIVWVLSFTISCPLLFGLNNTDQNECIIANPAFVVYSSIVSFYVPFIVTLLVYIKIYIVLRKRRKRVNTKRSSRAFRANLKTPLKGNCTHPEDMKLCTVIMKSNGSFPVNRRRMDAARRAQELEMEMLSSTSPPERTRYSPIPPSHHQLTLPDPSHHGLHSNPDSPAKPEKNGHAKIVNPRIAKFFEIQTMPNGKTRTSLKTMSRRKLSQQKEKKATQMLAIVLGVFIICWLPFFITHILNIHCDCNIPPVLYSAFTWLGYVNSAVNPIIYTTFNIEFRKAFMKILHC
For assay [4], the species on record is Rattus norvegicus. The assay can be described thus: Ability to stimulate adenylate cyclase in rat retinal tissue over basal levels; NS=no significant stimulation. Format: functional. The method, boiled down:
as §1

Assay [5] can be described thus: Activity was determined against Adenylate cyclase.
Assay [6] is filed under the species Rattus norvegicus. Nature of the assay: Ability to block adenylate cyclase stimulation caused by 10 uM dopamine in rat retinal tissue in vitro at a concentration of 100 uM. Format: functional.

Activity calls are given as the source filed them. The rule behind the calls is not given here. Where only a bound is given, the exact number is not on record here.

For orientation: Inhibition means the share of the control response that was lost under treatment. The low end stands for a response near the control, the high end for a response far below the control. The IC50 is the concentration needed to halve the response being measured.

For `CN1CCc2cccc3c2[C@H]1Cc1ccc(O)c(O)c1-3` [APOMORPHINE], the Stimulation in the assay filed under Rattus norvegicus [1] worked out at 91.5%.
With `CN1CCc2cccc3c2[C@H]1Cc1c([N+](=O)[O-])ccc(O)c1-3`, the Inhibition in the assay filed under Rattus norvegicus [2] is listed as 7.2%; in the assay filed under Rattus norvegicus [3], 33.5%.
With `CN1CCc2cccc3c2[C@H]1Cc1c(Br)ccc(O)c1-3`, the IC50 on D(1A) dopamine receptor amounted to 181 nM; at D(2) dopamine receptor, 449 nM. For the same molecule, the Inhibition was found to be 13.1% in the assay filed under Rattus norvegicus [2] and 83.3% in the assay listed under Rattus norvegicus [3]. The Stimulation result in the assay listed under Rattus norvegicus [4] was “inactive”.
The like results for `CN1CCc2cccc3c2[C@@H]1Cc1cccc(O)c1-3` were, in that order, 5060 nM, 2240 nM, 0.8%, 38% and “inactive”.
With `COc1cccc2c1-c1cccc3c1[C@H](C2)N(C)CC3`, the results for the IC50 at D(1A) dopamine receptor and at D(2) dopamine receptor were 12100 nM and 829 nM, respectively. For the same molecule, the Inhibition in the assay filed under Rattus norvegicus [2] turned out to be 0.7%; in the assay listed under Rattus norvegicus [3] it was 0%.
Turning to `CN1CCc2cccc3c2[C@@H]1Cc1ccc(Br)c(O)c1-3`, the IC50 at D(1A) dopamine receptor came to 3340 nM; at D(2) dopamine receptor, 2930 nM. In addition, the results for the Inhibition in the assay listed under Rattus norvegicus [2] and in the assay listed under Rattus norvegicus [3] were 9.8% and 54.2%, respectively.
The like results for `CN1CCc2cccc3c2[C@H]1Cc1c(Br)cc(Br)c(O)c1-3` were, in that order, above 1000 nM, above 1000 nM, 8.5% and 45.9%.
As for `CN1CCc2cccc3c2[C@H]1Cc1cc(Br)cc(O)c1-3`, the IC50 at D(1A) dopamine receptor worked out at 818 nM; on D(2) dopamine receptor, 2580 nM. Further, the figures for the Inhibition in the assay listed under Rattus norvegicus [2] and in the assay filed under Rattus norvegicus [3] were 5.3% and 73.4%, respectively. Further, the inhibition entry in the assay filed under Rattus norvegicus [4] was “inactive”.
Consider `CN1CCc2cccc3c2[C@@H]1Cc1ccc(O)c(O)c1-3` [(S)APOMORPHINE], for which the Inhibition in the assay listed under Rattus norvegicus [3] came to 42.3%.
On to `CN1CCc2cc(Cl)c(O)cc2[C@@H](c2ccccc2)C1` [SCH-23390], for which the Inhibition in the assay filed under Rattus norvegicus [2] amounted to 86%; in the assay filed under Rattus norvegicus [3] it was 89.7%. In assay [5], this molecule showed a 50% inhibitory concentration (IC50) of 3 nM.
Consider `CN1CCc2cccc3c2[C@H]1Cc1c(Cl)ccc(O)c1-3`, for which the IC50 stood at 561 nM at D(1A) dopamine receptor and 500 nM at D(2) dopamine receptor. Further, the values for the Inhibition in the assay listed under Rattus norvegicus [2] and in the assay listed under Rattus norvegicus [3] were 12.6% and 71.6%, respectively.
The like results for `CN1CCc2cccc3c2[C@@H]1Cc1cc(Br)cc(O)c1-3` were, in that order, above 1000 nM, above 1000 nM, 16.8% and 3.2%.
`CN1CCc2cccc3c2[C@@H]1Cc1c(Br)ccc(O)c1-3`: the IC50 is 8610 nM on D(1A) dopamine receptor and above 10000 nM on D(2) dopamine receptor. The Inhibition turned out to be 11.9% in the assay listed under Rattus norvegicus [2] and 79.4% in the assay filed under Rattus norvegicus [3].
As to `COc1ccc2c(c1O)-c1c3c(cc4c1[C@H](C2)N(C)CC4)OCO3` [(S)-BULBOCAPNINE], the IC50 against D(1A) dopamine receptor was found to be 739 nM; at D(2) dopamine receptor it was 14000 nM. For the same molecule, the Inhibition worked out at 24.4% in the assay listed under Rattus norvegicus [2] and 85.1% in the assay listed under Rattus norvegicus [3].
For the molecule `CN1CCc2cccc3c2[C@H]1Cc1ccc(Br)c(O)c1-3`, the IC50 against D(1A) dopamine receptor is 171 nM; at D(2) dopamine receptor, 664 nM. In addition, the results for the Inhibition in the assay filed under Rattus norvegicus [2] and in the assay listed under Rattus norvegicus [3] were 24.4% and 87.8%, respectively. Also, in the assay listed under Rattus norvegicus [4], the inhibition entry was “inactive”.
Regarding `CN1CCc2cccc3c2[C@H]1Cc1ccc(Cl)c(O)c1-3`, the IC50 at D(1A) dopamine receptor amounted to 637 nM; at D(2) dopamine receptor, 803 nM. In addition, the Inhibition in the assay filed under Rattus norvegicus [2] was 19.7%; in the assay listed under Rattus norvegicus [3], 82%.
For `COc1cccc2c1-c1cccc3c1[C@@H](C2)N(C)CC3`, in that order: 3280 nM, 2160 nM, 7.7% and 31.7%.
As for `CCCN1CCC[C@@H]2Cc3nc(N)ncc3C[C@H]21` [QUINELORANE], the IC50 against D(1A) dopamine receptor was above 10000 nM; at D(2) dopamine receptor, 151 nM. In the assay listed under Rattus norvegicus [6], this molecule yielded an Inhibition of 6.8%. For the same molecule, the Stimulation result in the assay filed under Rattus norvegicus [4] was “inactive”.
On to `CN1CCc2cccc3c2[C@H]1Cc1cccc(O)c1-3`, for which the IC50 at D(1A) dopamine receptor was 107 nM; on D(2) dopamine receptor, 58 nM. Besides, the values for the Inhibition in the assay filed under Rattus norvegicus [2] and in the assay filed under Rattus norvegicus [3] were 31.2% and 87.8%, respectively. In addition, in the assay listed under Rattus norvegicus [4], the Stimulation entry was “inactive”.
For the molecule `COc1ccc2c(c1O)-c1cccc3c1[C@@H](C2)N(C)CC3` [APOCIDEINE], the IC50 against D(1A) dopamine receptor is 13300 nM; on D(2) dopamine receptor it was 2080 nM. The Inhibition in the assay filed under Rattus norvegicus [3] turned out to be 5.7%. Further, the Stimulation result in the assay filed under Rattus norvegicus [4] was “inactive”.
